From ChEMBL document CHEMBL1125292, “Synthesis of novel 2-phenyl-2H-pyrazolo[4,3-c]isoquinolin-3-ols: topological comparisons with analogues of 2-phenyl-2,5-dihydropyrazolo[4,3-c]quinolin-3(3H)-ones at benzodiazepine receptors” (J Med Chem, 1992)

Molecular target: GABA-A receptor; anion channel
Assay: Concentration to inhibit [3H]flunitrazepam binding to rat cerebral cortical membrane
Procedure, shortened: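 Rat cerebral cortex homogenized in 50 mM Tris-HCl pH 7.4, centrifuged 20000g 20 min at 4 °C, washed three times, resuspended in 50 volumes. Triplicate incubations with [3H]flunitrazepam (~1 nM final) at 4 °C for 120 min, ended by GF/B filtration and ice-cold buffer washes. Nonspecific binding defined with 10 μM unlabeled flunitrazepam.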

| Compound | IC50 |
| --- | --- |
| COc1ccc(-n2nc3c4ccccc4c[n+](Cc4ccccc4)c3c2[O-])cc1 | > 2000 nM |
| [O-]c1c2c(nn1-c1ccc(F)cc1)c1ccccc1c[n+]2Cc1ccccc1 | > 2000 nM |
| [O-]c1c2c(nn1-c1ccccc1)c1ccccc1c[n+]2Cc1ccccc1 | > 2000 nM |
| Clc1c2ncc3ccccc3c2nn1-c1ccccc1 | > 2000 nM |
| c1ccc2c(c1)cnc1c3ccccc3[nH]c21 | > 2000 nM |
| COc1ccc(-n2[nH]c3c(ncc4ccccc43)c2=O)cc1 | > 2000 nM |
| O=c1c2ncc3ccccc3c2[nH]n1-c1ccccc1 | > 2000 nM |
| O=c1c2ncc3ccccc3c2[nH]n1-c1ccc(F)cc1 | > 2000 nM |
| Sc1c2ncc3ccccc3c2nn1-c1ccccc1 | > 2000 nM |
| [O-]c1c2c(nn1-c1ccc(Cl)cc1)c1ccccc1c[n+]2Cc1ccccc1 | > 2000 nM |
| Oc1c2ncc3ccccc3c2nn1-c1ccc(Cl)cc1 | > 2000 nM |
| COc1ccc(-n2nc3c4ccccc4[nH]cc-3c2=O)cc1 | 0.9 nM |
